Measurements published in ChEMBL document CHEMBL4400536, “Design and synthesis of aminothiazole based Hepatitis B Virus (HBV) capsid inhibitors” (Eur J Med Chem, 2019).
Active and inactive are the calls of the source. The calls are words filed in the database; no cut-off is given here.

Key:
[1] = molecular target: Core antigen (Hepatitis B virus) (UniProt Q03732); assay: Inhibition of GFP-fused Hepatitis B Virus capsid expressed in HEK293T cells at 50 uM after 48 hrs relative to control; format: cell-based
Chain of Core antigen (Hepatitis B virus) (Q03732 as listed by the source): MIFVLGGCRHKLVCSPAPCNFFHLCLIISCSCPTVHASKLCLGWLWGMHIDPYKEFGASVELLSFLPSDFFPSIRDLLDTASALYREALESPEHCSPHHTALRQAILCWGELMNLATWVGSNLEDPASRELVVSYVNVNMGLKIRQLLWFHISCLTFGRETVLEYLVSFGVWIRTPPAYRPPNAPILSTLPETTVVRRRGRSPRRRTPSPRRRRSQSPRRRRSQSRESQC
In short: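 BiFC assay: HBc fused to Venus fragments VN (1–154) and VC (155–239) were co-transfected into 293T cells, then compounds were added. The dose series used 0, 0.5, 5 and 50 μM; SAR used 50 μM as percent inhibition. After 48 h, reconstituted fluorescence was read as mean fluorescent intensity on a plate reader, with fluorescence microscopy images.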

[2] = Cytotoxicity against human HepG2.2.15 cells; format: cell-based, HepG2 2.2.15
[3] = test system: Hepatitis B virus; assay: Antiviral activity against Hepatitis B virus infected in human HepG2.2.15 cells assessed as inhibition of viral replication after 7 days by RT-PCR analysis; format: functional, organism-based; details: for IC50: HepG2.2.15, 168 h

With `O=C(Nc1ncc(C(Oc2ccc3cc(Br)ccc3c2)c2ccc(Cl)cc2)s1)c1cccs1` (stereo not drawn) the inhibition [1] was 47%.

`Clc1ccc(C(Oc2ccc3cc(Br)ccc3c2)c2cnc(NCC3CCCCC3)s2)cc1` (stereo not drawn) gave an inhibition [1] of 61%.

With `CCCCCC(=O)Nc1ncc(C(Oc2ccc3cc(Br)ccc3c2)c2ccc(Cl)cc2)s1` (stereo not drawn) the CC50 [2] was over 50 µM and the inhibition [1] was “inactive”.

`CC(C)(C)OC(=O)Nc1ncc(C(Oc2ccc3cc(Br)ccc3c2)c2ccc(Cl)cc2)s1` (stereo not drawn) gave a CC50 [2] of over 50 µM, an IC50 [3] of 2.27 µM and an inhibition [1] of 55%.

For `CCc1ccc(S(=O)(=O)Nc2ncc(C(Oc3ccc4cc(Br)ccc4c3)c3ccc(Cl)cc3)s2)cc1` (stereo not drawn), the CC50 [2] was over 50 µM and the inhibition [1] was “inactive”.

With `CC(C)(C)OC(=O)Nc1ncc(C(Oc2cccc(C#N)c2)c2ccc(Cl)cc2)s1` (stereo not drawn) the CC50 [2] was over 50 µM and the inhibition [1] was “inactive”.

Compound `COc1ccc(C(=O)Nc2ncc(C(Oc3ccc4cc(Br)ccc4c3)c3ccc(Br)cc3)s2)cc1` (stereo not drawn) has a CC50 [2] of over 50 µM and an inhibition [1] of 78%.

For `COc1ccc(C(=O)Nc2ncc(C(Oc3ccc4cc(Br)ccc4c3)c3ccc(C#N)cc3)s2)cc1` (stereo not drawn), the inhibition [1] was “inactive”.

`COCCNc1ncc(C(Oc2ccc3cc(Br)ccc3c2)c2ccc(Cl)cc2)s1` (stereo not drawn) showed an inhibition [1] of 37%.

Work on `O=S(=O)(Nc1ncc(C(Oc2ccc3cc(Br)ccc3c2)c2ccc(Cl)cc2)s1)c1cccs1` (stereo not drawn) yielded an inhibition [1] of 44%.

In the case of `O=S(=O)(Nc1ncc(C(Oc2ccc3cc(Br)ccc3c2)c2ccc(Cl)cc2)s1)c1ccc(Cl)cc1` (stereo not drawn), the inhibition [1] is reported as 50%.

In the case of `CC(C)(C)OC(=O)Nc1ncc(C(Oc2ccc(Br)cc2)c2ccc(Cl)cc2)s1` (stereo not drawn), the CC50 [2] is reported as over 50 µM and the inhibition [1] is reported as “inactive”.

In the case of `COCCc1ccc(OC(c2ccc(Cl)cc2)c2cnc(NC(=O)OC(C)(C)C)s2)cc1` (stereo not drawn), the CC50 [2] is reported as over 50 µM and the inhibition [1] is reported as “inactive”.

In the case of `O=S(=O)(Nc1ncc(C(Oc2ccc3cc(Br)ccc3c2)c2ccc(Cl)cc2)s1)c1ccc2c(c1)CCO2` (stereo not drawn), the CC50 [2] is reported as over 50 µM and the inhibition [1] is reported as “inactive”.

`O=C(Nc1ncc(Cc2ccc(Cl)cc2)s1)c1cccs1` showed a CC50 [2] of over 50 µM, an IC50 [3] of 3.62 µM and an inhibition [1] of 59%.

For `Cc1ccc(S(=O)(=O)Nc2ncc(C(Oc3ccc4cc(Br)ccc4c3)c3ccc(Cl)cc3)s2)c2ccccc12` (stereo not drawn), the CC50 [2] was over 50 µM and the inhibition [1] was “inactive”.

`O=C(Nc1ncc(C(Oc2ccc3cc(Br)ccc3c2)c2ccc(Cl)cc2)s1)c1ccc(Cl)nc1` (stereo not drawn) gave an inhibition [1] of 45%.

`O=S(=O)(Nc1ncc(C(Oc2ccc3cc(Br)ccc3c2)c2ccc(Cl)cc2)s1)c1ccc(Cl)nc1` (stereo not drawn) showed an inhibition [1] of 30%.

With `O=C(Nc1ncc(C(OCc2ccc(Br)cc2)c2ccccc2)s1)c1cccs1` (stereo not drawn) the inhibition [1] was 64%.

In the case of `COc1ccc(C(=O)Nc2ncc(C(Nc3cccc4ccccc34)c3ccc(Cl)cc3)s2)cc1` (stereo not drawn), the CC50 [2] is reported as over 50 µM, the IC50 [3] is reported as 6.85 µM and the inhibition [1] is reported as 69%.

`Cc1ccc(C(=O)Nc2ncc(Cc3ccc(F)cc3)s2)cc1` showed an inhibition [1] of 53%.

For `O=C(CCCCC(=O)Nc1ncc(Cc2ccc(F)cc2)s1)Nc1ncc(Cc2ccc(F)cc2)s1`, the CC50 [2] was over 50 µM and the inhibition [1] was “inactive”.

With `CCOC(=O)C1=C(CN2CCOCC2)NC(c2nccs2)=NC1c1ccc(F)cc1Br` (stereo not drawn) the Activity [3] was “Dose-dependent effect”.

`O=C(Nc1ncc(C(OCc2ccc(Cl)cc2)c2ccccc2)s1)c1cccs1` (stereo not drawn) gave an inhibition [1] of 59%.

For `CC(=O)O[C@@H]1OC(C(=O)Nc2ncc(C(Oc3ccc4cc(Br)ccc4c3)c3ccc(Cl)cc3)s2)[C@@H](OC(C)=O)[C@@H](OC(C)=O)[C@H]1OC(C)=O` (stereo partly drawn), the inhibition [1] was 40%.

`O=C(Nc1ncc(C(OCc2ccc(F)cc2F)c2ccccc2)s1)c1cccs1` (stereo not drawn) gave an inhibition [1] of 26%.

For `O=C(Nc1ncc(Cc2ccc(Cl)cc2)s1)c1ccc(F)cc1F`, the inhibition [1] was “inactive”.

For `O=C(Nc1ncc(Cc2ccc(Br)cc2)s1)c1cccs1`, the CC50 [2] was over 50 µM and the inhibition [1] was “inactive”.

For `O=C(Nc1ncc(C(Oc2ccc3cc(Br)ccc3c2)c2ccc(Cl)cc2)s1)c1ccc(F)cc1` (stereo not drawn), the inhibition [1] was 50%.

With `CC(C)(C)OC(=O)Nc1ncc(C(Oc2ccc(F)c(Cl)c2)c2ccc(Cl)cc2)s1` (stereo not drawn) the CC50 [2] was over 50 µM and the inhibition [1] was “inactive”.

In the case of `O=C(Nc1ncc(Cc2ccc(Br)cc2)s1)c1ccc2ccccc2c1`, the CC50 [2] is reported as over 50 µM and the inhibition [1] is reported as “inactive”.

For `COc1ccc(C(=O)Nc2ncc(C(Oc3ccc4cc(Br)ccc4c3)c3ccc(F)cc3)s2)cc1` (stereo not drawn), the CC50 [2] was over 50 µM and the inhibition [1] was 76%.

With `CC(C)(C)OC(=O)Nc1ncc(C(Oc2ccc(OCc3ccccc3)cc2)c2ccc(Cl)cc2)s1` (stereo not drawn) the CC50 [2] was over 50 µM and the inhibition [1] was “inactive”.

In the case of `O=C(Nc1ncc(C(OCc2ccc(F)cc2Br)c2ccccc2)s1)c1cccs1` (stereo not drawn), the inhibition [1] is reported as 27%.

With `O=C(Nc1ncc(C(Oc2ccc3cc(Br)ccc3c2)c2ccc(Cl)cc2)s1)C1CC1` (stereo not drawn) the inhibition [1] was 67%.

With `Cc1ccc(C)c(S(=O)(=O)Nc2ncc(C(Oc3ccc4cc(Br)ccc4c3)c3ccc(Cl)cc3)s2)c1` (stereo not drawn) the CC50 [2] was over 50 µM and the inhibition [1] was “inactive”.

For `N#Cc1cccc(C(=O)Nc2ncc(C(Oc3ccc4cc(Br)ccc4c3)c3ccc(Cl)cc3)s2)c1` (stereo not drawn), the CC50 [2] was over 50 µM and the inhibition [1] was 70%.

Work on `Clc1ccc(C(Oc2ccc3cc(Br)ccc3c2)c2cnc(NCC3CCOCC3)s2)cc1` (stereo not drawn) yielded an inhibition [1] of 43%.

Work on `CCN(CC)C(=O)Nc1ncc(C(Oc2ccc3cc(Br)ccc3c2)c2ccc(Cl)cc2)s1` (stereo not drawn) yielded an inhibition [1] of 67%.

Work on `Cc1noc(C)c1C(=O)Nc1ncc(C(Oc2ccc3cc(Br)ccc3c2)c2ccc(Cl)cc2)s1` (stereo not drawn) yielded an inhibition [1] of 64%.

Compound `CCOC(=O)CCCNc1ncc(C(Oc2ccc3cc(Br)ccc3c2)c2ccc(Cl)cc2)s1` (stereo not drawn) has an inhibition [1] of 35%.

Work on `COc1ccc(Br)c(COC(c2ccccc2)c2cnc(NC(=O)c3cccs3)s2)c1` (stereo not drawn) yielded an inhibition [1] of 45%.

Work on `CC(C)(C)C(=O)Nc1ncc(C(Oc2ccc3cc(Br)ccc3c2)c2ccc(Cl)cc2)s1` (stereo not drawn) yielded an inhibition [1] of 47%.

With `O=C(Nc1ncc(C(Oc2ccc3cc(Br)ccc3c2)c2ccc(Cl)cc2)s1)C1CCCO1` (stereo not drawn) the inhibition [1] was 35%.

For `O=C(Nc1ncc(Cc2ccc(F)cc2)s1)C1CCCCC1`, the CC50 [2] was over 50 µM and the inhibition [1] was “inactive”.

With `Cc1ccc(COC(c2ccccc2)c2cnc(NC(=O)c3cccs3)s2)cc1` (stereo not drawn) the inhibition [1] was 64%.

For `O=C(Nc1ncc(C(Oc2ccc3cc(Br)ccc3c2)c2ccc(Cl)cc2)s1)c1cc(F)c(F)cc1F` (stereo not drawn), the inhibition [1] was 44%.

`O=C(Nc1ncc(C(OCc2ccc3ccccc3c2)c2ccccc2)s1)c1cccs1` (stereo not drawn) gave an inhibition [1] of 47%.

In the case of `Cc1ccc(C(=O)Nc2ncc(C(Oc3ccc4cc(Br)ccc4c3)c3ccc(Cl)cc3)s2)cc1` (stereo not drawn), the inhibition [1] is reported as 71%.

With `O=S(=O)(Nc1ncc(C(Oc2ccc3cc(Br)ccc3c2)c2ccc(Cl)cc2)s1)c1ccc2ccccc2c1` (stereo not drawn) the CC50 [2] was over 50 µM and the inhibition [1] was “inactive”.

For `COc1ccc(C(=O)Nc2ncc(C(Oc3ccc4cc(Br)ccc4c3)c3ccc(Cl)cc3)s2)cc1` (stereo not drawn), the CC50 [2] was over 50 µM, the IC50 [3] was 1.45 µM and the inhibition [1] was 54%.

`O=C(Nc1ncc(C(Oc2ccc3cc(Br)ccc3c2)c2ccc(Cl)cc2)s1)c1ccc(F)cc1F` (stereo not drawn) showed an inhibition [1] of 51%.

With `O=C(Nc1ncc(C(Oc2ccc3cc(Br)ccc3c2)c2ccc(Cl)cc2)s1)c1ccc(F)cc1Br` (stereo not drawn) the CC50 [2] was over 50 µM, the IC50 [3] was 3.55 µM and the inhibition [1] was 65%.

In the case of `Cc1cc(C(C)C)ccc1OC(c1ccc(Cl)cc1)c1cnc(NC(=O)OC(C)(C)C)s1` (stereo not drawn), the CC50 [2] is reported as over 50 µM and the inhibition [1] is reported as “inactive”.

With `COC(=O)CCCCNc1ncc(C(Oc2ccc3cc(Br)ccc3c2)c2ccc(Cl)cc2)s1` (stereo not drawn) the inhibition [1] was 40%.

For `O=C(Nc1ncc(Cc2ccc(F)cc2)s1)c1ccc(Cl)cc1Cl`, the CC50 [2] was over 50 µM and the inhibition [1] was “inactive”.

`COc1ccc(COC(c2ccccc2)c2cnc(NC(=O)c3cccs3)s2)cc1` (stereo not drawn) showed an inhibition [1] of 64%.

`CCCCC(CC)CNc1ncc(C(Oc2ccc3cc(Br)ccc3c2)c2ccc(Cl)cc2)s1` (stereo not drawn) showed an inhibition [1] of 55%.

With `O=C(Nc1ncc(Cc2ccc(F)cc2)s1)c1ccccc1` the inhibition [1] was 60%.

`O=S(=O)(Nc1ncc(C(Oc2ccc3cc(Br)ccc3c2)c2ccc(Cl)cc2)s1)c1ccccc1` (stereo not drawn) showed a CC50 [2] of over 50 µM, an IC50 [3] of 2.32 µM and an inhibition [1] of 63%.

With `O=C(Nc1ncc(C(Oc2ccc3cc(Br)ccc3c2)c2ccc(Cl)cc2)s1)c1ccc(Br)cc1` (stereo not drawn) the CC50 [2] was over 50 µM and the inhibition [1] was “inactive”.

For `COc1ccc(C(=O)Nc2ncc(C(Oc3ccc4ccc(Br)cc4c3)c3ccc(S(C)(=O)=O)cc3)s2)cc1` (stereo not drawn), the inhibition [1] was “inactive”.

In the case of `O=C(Nc1ncc(Cc2ccc(F)cc2)s1)c1ccc(Br)cc1`, the CC50 [2] is reported as over 50 µM and the inhibition [1] is reported as “inactive”.

`O=C(Nc1ncc(C(Oc2ccc3cc(Br)ccc3c2)c2ccc(Cl)cc2)s1)C1CCOCC1` (stereo not drawn) gave an inhibition [1] of 66%.

Work on `O=C(Nc1ncc(C(Oc2ccc3cc(Br)ccc3c2)c2ccc(Cl)cc2)s1)c1ccccc1` (stereo not drawn) yielded an inhibition [1] of 58%.

`COCCCNc1ncc(C(Oc2ccc3cc(Br)ccc3c2)c2ccc(Cl)cc2)s1` (stereo not drawn) showed an inhibition [1] of 38%.

For `O=C(Nc1ncc(Cc2ccc(F)cc2)s1)c1cccs1`, the CC50 [2] was over 500 µM and the IC50 [3] was 6.15 µM.

For `Cc1cc(Br)cc(OC(c2ccc(Cl)cc2)c2cnc(NC(=O)OC(C)(C)C)s2)c1` (stereo not drawn), the CC50 [2] was over 50 µM and the inhibition [1] was “inactive”.

Compound `O=S(=O)(Nc1ncc(C(Oc2ccc3cc(Br)ccc3c2)c2ccc(Cl)cc2)s1)c1cccc2nsnc12` (stereo not drawn) has an inhibition [1] of 50%.

For `CC(C)(C)OC(=O)Nc1ncc(C(Oc2ccc(Cc3ccccc3)cc2)c2ccc(Cl)cc2)s1` (stereo not drawn), the CC50 [2] was over 50 µM and the inhibition [1] was “inactive”.

`COc1ccc(C(=O)Nc2ncc(C(Sc3ccc4ccccc4c3)c3ccc(Cl)cc3)s2)cc1` (stereo not drawn) gave an inhibition [1] of 49%.
